In article PMC9177108 (The Oncologist, 2022):

How the values were obtained:
Plasma pharmacokinetics = type: in vivo, human; settings: for k el / AUC(0-t) / Cmax / concentration at 15 day / MRT: human, plasma, 10 mg; for k el: λz; for k el / concentration at 15 day / Css, max, Mean ± SD / %Fluctuation, GeoMean(%CVb) / %Fluctuation, Mean ± SD / CLss/F, GeoMean(%CVb) / CLss/F, Mean ± SD / Css, max, GeoMean(%CVb) / R ac, AUC (accumulation ratio based on AUC), Mean ± SD / R ac, Cmax (accumulation ratio based on Cmax), Mean ± SD / Tss, max, Median: multiple dose; for AUC(0-t) / Cmax / MRT / %AUCex, GeoMean(%CVb) / %AUCex, Mean ± SD / CL/F, GeoMean(%CVb) / CL/F, Mean ± SD: single dose; for Cmax: C max; for concentration at 15 day: Css; for Css, max, Mean ± SD: C1D15, 10 mg p.o.
Summary of the method: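 Test compound was given at 10 mg orally, either continuously daily or 3 weeks on/1 week off. Plasma PK was sampled on cycle 1 day 1 after a single dose for Tmax, Cmax, AUC0-24h, AUC0-t, AUC0-∞, λz, t1/2, CL/F, Vz/F, %AUCex and MRT. After multiple doses, steady-state parameters were Css max/min/avg, Tss,max, AUCss, CLss/F, Vss/F, %Fluctuation and accumulation ratios. […]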

FGFR = settings: AL3810 compared with sorafenib; cited from earlier work
[1] = tested on: patients with recurrent and metastatic nasopharyngeal carcinoma (RM-NPC); test: Antitumor efficacy; type: in vivo, human; settings: for time to response: radiologic assessment every 8 weeks
Summary of the method: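 Patients with pretreated RM-NPC were randomised to two arms, each evaluated separately (10 per arm). Both arms took test compound 10 mg orally daily: intermittent arm 3 weeks on/1 week off, continuous arm daily on a 4-week cycle. The investigator assessed response by RECIST 1.1. ORR was CR or PR as best overall response. DCR was confirmed CR, confirmed PR or SD lasting ≥4 weeks from randomisation.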

[2] = oral, GeoMean(%CVb), C1D1, continuous arm (n = 5)
[3] = oral, GeoMean(%CVb), C1D1, intermittent arm (n = 4)
[4] = continuous arm (10 mg p.o. daily, 4-week cycle), n = 10
[5] = intermittent arm (10 mg p.o., 3 weeks on/1 week off), n = 10
[6] = intermittent arm, n = 10, listed as lucitanib

CNC(=O)c1cccc2cc(Oc3ccnc4cc(OCC5(N)CC5)c(OC)cc34)ccc12 [Lucitanib]
k el (Plasma pharmacokinetics; Mean ± SD, C1D15, intermittent arm (n=4)): 5.56e-06 s⁻¹
AUC(0-t) (Plasma pharmacokinetics; oral, AUC0-24h, GeoMean(%CVb), C1D1, continuous arm (n = 5)): 2.41 µg·h/mL
AUC(0-t) (Plasma pharmacokinetics; oral, AUC0-24h, GeoMean(%CVb), C1D1, intermittent arm (n = 4)): 2.77 µg·h/mL
AUC(0-t) (Plasma pharmacokinetics; oral, AUC0-24h, Mean ± SD, C1D1, continuous arm (n = 5)): 2.56 ± 0.858 µg·h/mL
AUC(0-t) (Plasma pharmacokinetics; oral, AUC0-24h, Mean ± SD, C1D1, intermittent arm (n = 4)): 3.11 ± 1.89 µg·h/mL
AUC(0-t) (Plasma pharmacokinetics; oral, AUC0-t, Mean ± SD, C1D1, continuous arm (n = 5)): 2.51 ± 0.834 µg·h/mL
AUC(0-t) (Plasma pharmacokinetics; oral, AUC0-t, Mean ± SD, C1D1, intermittent arm (n = 4)): 3.03 ± 1.75 µg·h/mL
Cmax (Plasma pharmacokinetics; [2]): 0.261 µg/mL
Cmax (Plasma pharmacokinetics; [3]): 0.228 µg/mL
concentration at 15 day (Plasma pharmacokinetics; oral, avg, GeoMean(%CVb), C1D15, continuous arm (n=5)): 0.257 µg/mL
concentration at 15 day (Plasma pharmacokinetics; oral, avg, GeoMean(%CVb), C1D15, intermittent arm (n=4)): 0.382 µg/mL
concentration at 15 day (Plasma pharmacokinetics; oral, avg, Mean ± SD, C1D15, continuous arm (n=5)): 0.278 ± 0.11 µg/mL
concentration at 15 day (Plasma pharmacokinetics; oral, avg, Mean ± SD, C1D15, intermittent arm (n=4)): 0.403 ± 0.155 µg/mL
concentration at 15 day (Plasma pharmacokinetics; oral, min, GeoMean(%CVb), C1D15, continuous arm (n=5)): 0.176 µg/mL
concentration at 15 day (Plasma pharmacokinetics; oral, min, GeoMean(%CVb), C1D15, intermittent arm (n=4)): 0.284 µg/mL
concentration at 15 day (Plasma pharmacokinetics; oral, min, Mean ± SD, C1D15, continuous arm (n=5)): 0.203 ± 0.0935 µg/mL
concentration at 15 day (Plasma pharmacokinetics; oral, min, Mean ± SD, C1D15, intermittent arm (n=4)): 0.303 ± 0.118 µg/mL
MRT (Plasma pharmacokinetics; [2]): 32.2 h
MRT (Plasma pharmacokinetics; [3]): 32.6 h
MRT (Plasma pharmacokinetics; oral, Mean ± SD, C1D1, continuous arm (n = 5)): 34.2 ± 14.3 h
MRT (Plasma pharmacokinetics; oral, Mean ± SD, C1D1, intermittent arm (n = 4)): 36.3 ± 21.6 h
k el (Plasma pharmacokinetics; oral, GeoMean(%CVb), C1D15, continuous arm (n=5)): 2.78e-06 s⁻¹
k el (Plasma pharmacokinetics; oral, GeoMean(%CVb), C1D15, intermittent arm (n=4)): 5.56e-06 s⁻¹
Css, max, Mean ± SD (Plasma pharmacokinetics; continuous arm (n=5)): 0.4828 ± 0.27181 µg/mL
Css, max, Mean ± SD (Plasma pharmacokinetics; intermittent arm (n=4)): 0.6085 ± 0.16948 µg/mL
%Fluctuation, GeoMean(%CVb) (Plasma pharmacokinetics; C1D15, continuous arm (n=5)): 90.75(63.71) %
%Fluctuation, Mean ± SD (Plasma pharmacokinetics; C1D15, continuous arm (n=5)): 104.26 ± 61.47%
CLss/F, GeoMean(%CVb) (Plasma pharmacokinetics; C1D15, continuous arm (n=5)): 1.62(49.01) L/hour
CLss/F, Mean ± SD (Plasma pharmacokinetics; C1D15, continuous arm (n=5)): 1.78 ± 0.93 L/h
Css, max, GeoMean(%CVb) (Plasma pharmacokinetics; C1D15, continuous arm (n=5)): 435.78(50.87) ng/mL
R ac, AUC (accumulation ratio based on AUC), Mean ± SD (Plasma pharmacokinetics; C1D15, continuous arm (n=5)): 2.62 ± 0.55
R ac, Cmax (accumulation ratio based on Cmax), Mean ± SD (Plasma pharmacokinetics; C1D15, continuous arm (n=5)): 1.98 ± 1.20
Tss, max, Median (Plasma pharmacokinetics; C1D15, continuous arm (n=5)): 2.97 h
%Fluctuation, GeoMean(%CVb) (Plasma pharmacokinetics; C1D15, intermittent arm (n=4)): 79.03(27.10) %
%Fluctuation, Mean ± SD (Plasma pharmacokinetics; C1D15, intermittent arm (n=4)): 81.15 ± 21.54%
CLss/F, GeoMean(%CVb) (Plasma pharmacokinetics; C1D15, intermittent arm (n=4)): 1.09(40.16) L/hour
CLss/F, Mean ± SD (Plasma pharmacokinetics; C1D15, intermittent arm (n=4)): 1.15 ± 0.45 L/h
Css, max, GeoMean(%CVb) (Plasma pharmacokinetics; C1D15, intermittent arm (n=4)): 590.42(29.26) ng/mL
R ac, AUC (accumulation ratio based on AUC), Mean ± SD (Plasma pharmacokinetics; C1D15, intermittent arm (n=4)): 3.38 ± 0.84
R ac, Cmax (accumulation ratio based on Cmax), Mean ± SD (Plasma pharmacokinetics; C1D15, intermittent arm (n=4)): 2.67 ± 0.69
Tss, max, Median (Plasma pharmacokinetics; C1D15, intermittent arm (n=4)): 1.98 h
%AUCex, GeoMean(%CVb) (Plasma pharmacokinetics; C1D1, continuous arm (n = 5)): 47.22(22.24) %
%AUCex, Mean ± SD (Plasma pharmacokinetics; C1D1, continuous arm (n = 5)): 48.16 ± 10.87%
CL/F, GeoMean(%CVb) (Plasma pharmacokinetics; C1D1, continuous arm (n = 5)): 2.15(57.72) L/hour
CL/F, Mean ± SD (Plasma pharmacokinetics; C1D1, continuous arm (n = 5)): 2.44 ± 1.5048 L/h
%AUCex, GeoMean(%CVb) (Plasma pharmacokinetics; C1D1, intermittent arm (n = 4)): 46.33(29.69) %
%AUCex, Mean ± SD (Plasma pharmacokinetics; C1D1, intermittent arm (n = 4)): 47.96 ± 15.75%
CL/F, GeoMean(%CVb) (Plasma pharmacokinetics; C1D1, intermittent arm (n = 4)): 1.83(105.30) L/hour
CL/F, Mean ± SD (Plasma pharmacokinetics; C1D1, intermittent arm (n = 4)): 2.24 ± 1.21 L/h
exposure (Cmax, AUC0-24h) at steady state relative to day 1 (Plasma pharmacokinetics; steady state vs day 1, 10 mg p.o.): two to three times
potency against FGFR (FGFR): more potent
duration of response ([1]; all three responders, both arms): more than 1 year
time to response ([1]; all three responders): observed by the first evaluation
time to response ([1]; all three responders, listed as lucitanib): at the first evaluation
Best response PR [1, 4]: n = 2 (20%) n (%)
Response assessment CR [1, 4]: n = 0 (0%) n (%)
Best response PR ([1]; continuous arm (10 mg p.o. daily, 4-week cycle), n = 10, listed as lucitanib): 2 (20) n (%)
Best response PD ([1]; continuous arm, n = 10): 1 (10) n (%)
Best response SD ([1]; continuous arm, n = 10): 7 (70) n (%)
DCR ([1]; continuous arm, n = 10): 90%
ORR ([1]; continuous arm, n = 10): 20%
Response assessment OTHER ([1]; continuous arm, n = 10): n = 0 (0%) n (%)
median PFS ([1]; continuous arm, n = 10, 90% CI 3.5 to NE): 3.73 months
Best response PR [1, 5]: 1 (10) n (%)
Response assessment CR [1, 5]: n = 0 (0%) n (%)
Best response SD ([1]; intermittent arm, n = 10): n = 5 (50%) n (%)
median PFS ([1]; intermittent arm, n = 10, 90% CI 1.74 to 7.36): 3.68 months
Best response PD [1, 6]: 3 (30) n (%)
Best response SD [1, 6]: 5 (50) n (%)
DCR [1, 6]: 60%
ORR [1, 6]: 10%
sustained response, patients still on treatment ([1]; two responders still on treatment at last follow-up): > 3 years
